Results on two compounds are retold here after ChEMBL document CHEMBL1132225, “Novel antidiabetic and hypolipidemic agents. 3. Benzofuran-containing thiazolidinediones” (J Med Chem, 1999).

Data set [1] in a line: Pharmacokinetic Parameter, half life period measured in Female Wistar Rats at 100 mg/kg by po administration. It counts as ADME, organism-based. Set-up: dose 100 mg/kg, route oral. The conditions noted are these: rat, in vivo.
Data set [2] is described as follows: Pharmacokinetic Parameter, Tmax is the time at which maximum concentration (Cmax) is reached in Female Wistar Rats at 100 mg/kg by po administration. It counts as ADME, organism-based. Details: dose 100 mg/kg, route oral. To be noted: rat, in vivo.
A short description of data set [3]: Pharmacokinetic Parameter, AUC (0-infinity) is the area under the plasma concentration versus time curve extrapolated to infinity in Female Wistar Rats at 100 mg/kg by po administration. It counts as ADME, organism-based. Details: time infinity, dose 100 mg/kg, route oral. The conditions noted are these: rat, read-out: AUC 0-infinity.
Data set [4] can be described thus: Pharmacokinetic Parameter, AUC (0-t) is the area under the plasma concentration versus time curve in Female Wistar Rats at 100 mg/kg by po administration. It counts as ADME, organism-based. The conditions noted are these: rat. Set-up: dose 100 mg/kg, route oral.
A short description of data set [5]: Pharmacokinetic Parameter, Cmax is observed maximum plasma concentration in Female Wistar Rats at 100 mg/kg by po administration. Set-up: dose 100 mg/kg, route oral. To be noted: rat. It counts as ADME, organism-based.
For data set [6], the species on record is Rattus norvegicus. Kind of data set: The AUC(0-infinity) values in female wistar rats. It counts as ADME, organism-based. Set-up: time infinity. To be noted: in vivo.
The species entered for data set [7] is Rattus norvegicus. The data set is described as follows: The AUC(0-t)values in female wistar rats. It counts as ADME, organism-based. To be noted: in vivo.
Data set [8] is described as follows: Pharmacokinetic Parameter, Kel is elimination rate constant in Female Wistar Rats at 100 mg/kg by po administration. It counts as ADME, organism-based. Set-up: dose 100 mg/kg, route oral. The conditions noted are these: rat, in vivo.
Data set [9] in a line: The Kel values in female wistar rats. To be noted: rat, in vivo. It counts as ADME, organism-based.
Data set [10] can be described thus: The Cmax values in female wistar rats. It counts as ADME, organism-based. To be noted: rat, in vivo.
Data set [11] can be described thus: The half life period in female wistar rats. It counts as ADME, organism-based. The conditions noted are these: rat, in vivo. The method in brief: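 Female Wistar rats (200–225 g), fasted 12 h overnight with water, fed 3 h post-dose; single 100 mg/kg oral dose as 0.5% CMC suspension. Retro-orbital blood sampled at multiple times; 0.2 mL plasma extracted, analysed by reverse-phase C18 HPLC with internal standard. Parameters by noncompartmental analysis; mean ± SD, n = 4.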

Data set [12] in a line: The Tmax values in female wistar rats. It counts as ADME, organism-based. The conditions noted are these: rat, in vivo.
For data set [13], the species on record is Mus musculus. Kind of data set: Percent reduction of plasma glucose after 6 days of treatment (various doses). It counts as functional.
The species entered for data set [14] is Mus musculus. Kind of data set: The compound was tested for percent reduction of plasma triglyceride after 6 days of treatment. Set-up: concentration or dose not given beside the values. It counts as functional.
For data set [15], the system named is Mus musculus. Kind of data set: Percent reduction of plasma glucose (PG) after 6 days of treatment. It is the mean of standard deviation observed in plasma glucose (PG) in db/db mice at dose of 200 mg/kg/day. It counts as functional. To be noted: route oral.
For data set [16], the system named is Mus musculus. The data set is described as follows: Percent reduction of plasma glucose (PG) after 6 days of treatment. It is the mean of standard deviation observed in plasma glucose (PG) in db/db mice at dose of 30 mg/kg/day; NA = Not Active. It counts as functional, organism-based.
For data set [17], the system named is Mus musculus. The data set is described as follows: Percent reduction in plasma triglyceride (TG) after 6 days of treatment. It is the mean of standard deviation observed in plasma triglyceride (TG) in db/db mice at dose of 200 mg/kg/day. It counts as functional. The conditions noted are these: route oral.
Data set [18] concerns Mus musculus. The data set is described as follows: Percent reduction in plasma triglyceride (TG) after 6 days of treatment. It is the mean of standard deviation observed in plasma triglyceride (TG) in db/db mice at dose of 30 mg/kg/day; NA = Not Active. It counts as functional, organism-based.
For data set [19], the target named is T1, Peroxisome proliferator-activated receptor alpha (Homo sapiens) (UniProt Q07869).
T1 sequence (whole entry): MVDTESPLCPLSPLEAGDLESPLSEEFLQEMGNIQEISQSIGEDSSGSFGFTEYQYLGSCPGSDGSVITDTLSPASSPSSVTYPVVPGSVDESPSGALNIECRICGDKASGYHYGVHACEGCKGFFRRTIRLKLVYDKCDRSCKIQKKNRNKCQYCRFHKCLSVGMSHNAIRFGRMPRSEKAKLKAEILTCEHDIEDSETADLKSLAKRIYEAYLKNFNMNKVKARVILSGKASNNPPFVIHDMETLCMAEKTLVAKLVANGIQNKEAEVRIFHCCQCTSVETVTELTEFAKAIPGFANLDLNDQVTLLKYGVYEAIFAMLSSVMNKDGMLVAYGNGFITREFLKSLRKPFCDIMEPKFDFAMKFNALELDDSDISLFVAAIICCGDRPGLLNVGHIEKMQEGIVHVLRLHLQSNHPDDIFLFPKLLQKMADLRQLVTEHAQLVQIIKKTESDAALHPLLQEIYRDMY
The data set is described as follows: Compound was tested for fold transactivation of human Peroxisome proliferator activated receptor alpha at 50 uM.

In data set [20] the test system is Mus musculus. Kind of data set: Percent reduction of plasma glucose (PG) after 6 days of treatment. It is the mean of standard deviation observed in plasma glucose (PG) in db/db mice at dose of 100 mg/kg/day. It counts as functional. To be noted: route oral.
Data set [21] relates to Mus musculus. The data set is described as follows: Percent reduction of plasma glucose (PG) after 6 days of treatment. It is the mean of standard deviation observed in plasma glucose (PG) in db/db mice at dose of 30 mg/kg/day. It counts as functional. The conditions noted are these: route oral.
Data set [22] has as its system Mus musculus. Kind of data set: Percent reduction in plasma triglyceride (TG) after 6 days of treatment. It is the mean of standard deviation observed in plasma triglyceride (TG) in db/db mice at dose of 100 mg/kg/day. The conditions noted are these: route oral. It counts as functional.
The test system of data set [23] is Mus musculus. The data set is described as follows: Percent reduction in plasma triglyceride (TG) after 6 days of treatment. It is the mean of standard deviation observed in plasma triglyceride (TG) in db/db mice at dose of 30 mg/kg/day. To be noted: route oral. It counts as functional.

Several values for one entry are separate records, joined by “and”; a condition that tells them apart may be missing. Identical values can stand only once. Activity calls are given as the source filed them. The calls are words filed in the database; no cut-off is given here.

For orientation: half-life means the time in which the quantity being followed falls by half. Broadly, the Tmax is the time at which the peak concentration occurs. What is called AUC(0-t) is exposure summed from dosing to a finite time, without extrapolation to infinity. The Cmax is the peak of the concentration-time curve. As usually defined, the AUC is the area under the concentration-time curve, a measure of exposure.

Consider `Cc1c(C)c2c(c(C)c1O)CCC(C)(COc1ccc(CC3SC(=O)NC3=O)cc1)O2` (configuration not stated) [TROGLITAZONE], for which the half-life in data set [1] and in [11] was 4.01 h throughout. In addition, the Tmax in [2] and in data set [12] was 2.25 h in each case. In addition, the AUC(0-inf) in [3] is 27400 ng·h/mL. The exposure AUC(0-t) in [4] is 25900 ng·h/mL. In addition, the maximum concentration (Cmax) in data set [5] and in data set [10] was 5470 ng/mL each time. Further, the exposure (AUC) in data set [6] is 27400 ng·h/mL; in [7], 25900 ng·h/mL. For the same compound, the k el in data set [8] and in data set [9] was 5.56e-05 s⁻¹ each time. Besides, the Reduction was 26% in data set [13] and 50% in [14]. The compound further registered a PG in data set [15] of 26%. In data set [16], the PG result was “inactive”. The TG in [17] is given as 50%. Besides, the TG result in [18] is “inactive”. In data set [19], this compound came in with a Transactivation of 1.12 fold.

Consider `Cc1c(C)c2c(c(C)c1OCc1ccccc1)C(CN1CCC[C@H]1COc1ccc(/C=C3\SC(=O)NC3=O)cc1)C(C)(C)O2` (some centres not stated), for which the half-life in [1] and in data set [11] was 13.1 h throughout. In addition, the time of peak concentration (Tmax) in data set [2] and in data set [12] was 3.5 h throughout. In addition, in data set [3], the AUC(0-inf) was 23600 ng·h/mL. The compound further returned an AUC(0-t) in [4] of 15500 ng·h/mL. In addition, the maximum concentration (Cmax) in [5] and in data set [10] was 1250 ng/mL in each case. Moreover, the AUC in [6] worked out at 23600 ng·h/mL; in data set [7], 15500 ng·h/mL. Further, the k el in [8] and in data set [9] was 1.39e-05 s⁻¹ throughout. In addition, the Reduction in [13] was 66% and 40%; in data set [14], 52% and 38%. For the same compound, the PG in [20] amounted to 66%; in data set [21] it was 40%. Also, the TG is listed as 52% in data set [22] and 38% in data set [23].
